The results in this text go back to ChEMBL document CHEMBL4765452, “Discovery of (E)-N-(4-methyl-5-(3-(2-(pyridin-2-yl)vinyl)-1H-indazol-6-yl)thiazol-2-yl)-2-(4-methylpiperazin-1-yl)acetamide (IHMT-TRK-284) as a novel orally available type II TRK kinase inhibitor capable of overcoming multiple resistant mutants” (Eur J Med Chem, 2020).

Series [1] in a line: Apparent volume of distribution in Sprague-Dawley rat at 1 mg/kg, iv. The format is ADME, organism-based. Conditions: in vivo, read-out: Vz.
Series [2] can be described thus: Half life in Beagle dog at 5 mg/kg, po. The format is ADME, organism-based, Canis lupus familiaris. The conditions noted are these: in vivo.
A short description of series [3]: Cmax in Beagle dog at 5 mg/kg, po. The format is ADME, organism-based, Canis lupus familiaris. More on the design: route oral, dose 5 mg/kg. Conditions: in vivo.
The target in series [4] is Platelet-derived growth factor receptor beta (Homo sapiens, UniProt P09619). In words: Inhibition of human PDGFR beta by Z-LYTE or ADP-Glo assay. The gist of the method:
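Purified kinase proteins tested biochemically in Z'LYTE or ADP-Glo format.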

The target of series [5] is Mast/stem cell growth factor receptor Kit (Homo sapiens, UniProt P10721). In words: Inhibition of TEL fused KIT (unknown origin) transfected in mouse BAF3 cells assessed as growth inhibition after 72 hrs by CCK8 assay. The format is cell-based. In a few lines:
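TEL-fusion isogenic BaF3 lines were built in-house and grown in RPMI 1640 with 10% FBS and 1% penicillin/streptomycin at 37 °C under 5% CO2. Cells were spun down before use.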

For series [6], the target named is T1, High affinity nerve growth factor receptor (Homo sapiens, UniProt P04629). In words: Inhibition of LMNA fused TRKA (unknown origin) transfected in mouse BAF3 cells assessed as growth inhibition after 72 hrs by CCK8 assay. The format is cell-based.
Target sequence in this assay (P04629 33-796 limits assumed): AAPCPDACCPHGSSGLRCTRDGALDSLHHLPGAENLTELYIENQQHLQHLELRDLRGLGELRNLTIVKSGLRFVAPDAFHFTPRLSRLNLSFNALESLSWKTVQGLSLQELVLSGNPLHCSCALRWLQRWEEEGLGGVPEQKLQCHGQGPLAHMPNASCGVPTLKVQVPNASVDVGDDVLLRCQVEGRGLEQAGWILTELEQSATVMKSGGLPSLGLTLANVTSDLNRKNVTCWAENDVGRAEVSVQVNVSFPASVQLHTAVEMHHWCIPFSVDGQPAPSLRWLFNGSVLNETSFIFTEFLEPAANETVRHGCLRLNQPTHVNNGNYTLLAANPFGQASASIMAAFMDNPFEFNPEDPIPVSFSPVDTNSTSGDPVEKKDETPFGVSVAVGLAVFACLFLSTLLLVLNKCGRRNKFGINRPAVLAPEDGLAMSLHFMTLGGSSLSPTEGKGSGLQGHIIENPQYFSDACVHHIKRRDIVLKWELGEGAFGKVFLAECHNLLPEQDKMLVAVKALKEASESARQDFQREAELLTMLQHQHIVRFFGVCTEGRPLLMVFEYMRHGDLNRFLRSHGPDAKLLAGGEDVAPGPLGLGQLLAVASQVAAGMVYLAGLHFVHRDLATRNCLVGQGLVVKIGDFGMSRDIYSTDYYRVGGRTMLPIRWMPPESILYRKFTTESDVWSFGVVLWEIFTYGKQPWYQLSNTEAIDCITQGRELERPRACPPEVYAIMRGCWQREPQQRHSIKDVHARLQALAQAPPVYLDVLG
The test system of series [7] is BaF3. In words: Antitumor activity against mouse BAF3 cells harboring TEL fused TRKB allografted in nude mouse assessed as tumor growth inhibition administered orally once daily for 10 days. Conditions: dose 40-80 mg/kg/day, time 10.0 day. In kind it is functional, cell-based. The gist of the method: (§1)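 Nu/nu mice given 1 million BaF3 cells (TEL-TRKA, TEL-TRKB, TEL-TRKC, LMNA-TRKA-F589L or LMNA-TRKA-G667S) in DMEM, 1:1 with matrigel, injected subcutaneously into the right flank; oral gavage began at 200–400 mm³, 5 mice per group, compound in 0.5% methylcellulose/0.4% Tween 80 in ddH₂O, 10 days; tumor volume [(W²×L)/2] and body weight recorded daily; TGI versus vehicle.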

For the next series, the system named is KM12-Luc. In words: Induction of apoptosis in human KM-12-LUC cells assessed as increase in cleaved PARP level after 24 hrs by Western blot analysis. The format is functional, cell-based. Conditions: dose 0.01-10 µM. The gist of the method: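 KM-12-LUC cells cultured in RPMI 1640 with 10% FBS and 1% penicillin/streptomycin at 37 °C, 5% CO2. Serially diluted compound added for 24 h. Apoptosis read by western blot for PARP cleavage, with β-actin as loading control.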

Series [8] concerns BaF3. In words: Antitumor activity against mouse BAF3 cells harboring LMNA fused TRKA-G667S mutant allografted in nude mouse assessed as tumor growth inhibition at 40 mg/kg, po administered twice daily for 10 days relative to control. The conditions noted are these: 240 h, time 10 day, read-out: TGI. The format is functional. The gist of the method: as §1
Series [9] deals with High affinity nerve growth factor receptor (Homo sapiens, UniProt P04629, G667C). In words: Inhibition of LMNA fused TRKA G667C mutant (unknown origin) transfected in mouse BaF3 cells assessed as reduction in phosphorylation at Y490 residue after 2 hrs by Western blot analysis. In kind it is cell-based. The gist of the method: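 Isogenic BaF3 lines, made in-house, grown in RPMI 1640 with 10% FBS and 1% penicillin/streptomycin at 37 °C under 5% CO2. Serially diluted compound added for 2 h. Cells collected and lysed, and lysates analysed by western blotting for phospho-TRK. EC50 derived from the blots.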
Chain of High affinity nerve growth factor receptor (Homo sapiens, UniProt P04629, G667C) (P04629 33-796 G667C limits assumed): as the sequence (P04629 33-796 limits assumed) above, with G635C counted along it

Series [10] has as its target High affinity nerve growth factor receptor (Homo sapiens, UniProt P04629, G595R). In words: Inhibition of LMNA fused TRKA G595R mutant (unknown origin) transfected in mouse BaF3 cells assessed as reduction in phosphorylation at Y490 residue after 2 hrs by Western blot analysis. In kind it is cell-based.
A short description of series [11]: Inhibition of LMNA fused TRKA V573M mutant (unknown origin) transfected in mouse BaF3 cells assessed as reduction in phosphorylation at Y490 residue after 2 hrs by Western blot analysis. The conditions noted are these: Homo sapiens, BaF3, 2 h.
Series [12] concerns BaF3. In words: Inhibition of LMNA fused TRKA V573M mutant (unknown origin) transfected in mouse BAF3 cells assessed as growth inhibition after 72 hrs by CCK8 assay. In kind it is cell-based. The conditions noted are these: Homo sapiens.
Series [13] addresses T1, High affinity nerve growth factor receptor. In words: Inhibition of TRKA in human KM-12-LUC cells assessed as reduction in AKT phosphorylation at S473 residue after 2 hrs by Western blot analysis. The format is cell-based, KM12-Luc. In a few lines: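 KM-12-LUC (TPM3-TRKA fused colon cancer cells) grown in RPMI 1640 with 10% FBS and 1% penicillin/streptomycin at 37 °C under 5% CO2. Serially diluted compound added for 2 h. Lysates western blotted for phospho-AKT (T308/S473) and phospho-ERK1/2 (T202/Y204).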
Target sequence in this assay (P04629 whole entry, the tested form may be a part): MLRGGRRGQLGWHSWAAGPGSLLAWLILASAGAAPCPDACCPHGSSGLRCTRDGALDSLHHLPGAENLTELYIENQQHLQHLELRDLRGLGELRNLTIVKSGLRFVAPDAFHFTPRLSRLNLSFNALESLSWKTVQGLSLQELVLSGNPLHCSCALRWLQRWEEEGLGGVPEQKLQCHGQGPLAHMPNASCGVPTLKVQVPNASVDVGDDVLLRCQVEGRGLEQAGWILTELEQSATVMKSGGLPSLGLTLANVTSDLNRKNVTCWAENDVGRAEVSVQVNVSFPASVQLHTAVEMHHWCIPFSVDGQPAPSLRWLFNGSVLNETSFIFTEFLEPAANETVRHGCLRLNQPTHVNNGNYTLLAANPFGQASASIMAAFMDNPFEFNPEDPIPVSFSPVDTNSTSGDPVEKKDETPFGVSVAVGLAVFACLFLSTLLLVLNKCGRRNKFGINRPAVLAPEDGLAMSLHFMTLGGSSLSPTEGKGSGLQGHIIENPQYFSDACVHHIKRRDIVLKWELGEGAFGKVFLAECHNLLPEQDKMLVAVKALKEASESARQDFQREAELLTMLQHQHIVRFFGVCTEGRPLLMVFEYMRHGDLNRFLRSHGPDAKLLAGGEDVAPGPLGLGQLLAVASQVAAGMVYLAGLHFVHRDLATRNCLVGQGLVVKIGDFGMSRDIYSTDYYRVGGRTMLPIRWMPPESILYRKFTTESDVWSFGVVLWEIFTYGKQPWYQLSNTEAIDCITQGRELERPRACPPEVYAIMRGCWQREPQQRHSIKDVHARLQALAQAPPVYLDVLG

Series [14] can be described thus: Toxicity in mouse xenografted with mouse BAF3 cells harboring […] TRKA-F589L mutant assessed as effect on body weight at 40 to 80 mg/kg, po administered once daily for 10 days. In kind it is organism-based. The conditions noted are these: in vivo, 240 h, dose 40-80 mg/kg/day, time 10 day. The gist of the method: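 nu/nu mice were given subcutaneous right-flank implants in 1:1 DMEM/matrigel: 1 million BaF3 fusion cells or 5 million KM-12-LUC cells. Oral gavage started at 150–200 mm3 (xenograft) or 200–400 mm3 (allograft). Dosing used 40 or 80 mg/kg in HKI vehicle (0.5% methylcellulose/0.4% Tween 80 in ddH2O), with 5 mice per group. Body weight was recorded daily and behaviour observed.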

SMILES strings stand for the structures.

Chain of Mast/stem cell growth factor receptor Kit (P10721 whole entry, the tested form may be a part): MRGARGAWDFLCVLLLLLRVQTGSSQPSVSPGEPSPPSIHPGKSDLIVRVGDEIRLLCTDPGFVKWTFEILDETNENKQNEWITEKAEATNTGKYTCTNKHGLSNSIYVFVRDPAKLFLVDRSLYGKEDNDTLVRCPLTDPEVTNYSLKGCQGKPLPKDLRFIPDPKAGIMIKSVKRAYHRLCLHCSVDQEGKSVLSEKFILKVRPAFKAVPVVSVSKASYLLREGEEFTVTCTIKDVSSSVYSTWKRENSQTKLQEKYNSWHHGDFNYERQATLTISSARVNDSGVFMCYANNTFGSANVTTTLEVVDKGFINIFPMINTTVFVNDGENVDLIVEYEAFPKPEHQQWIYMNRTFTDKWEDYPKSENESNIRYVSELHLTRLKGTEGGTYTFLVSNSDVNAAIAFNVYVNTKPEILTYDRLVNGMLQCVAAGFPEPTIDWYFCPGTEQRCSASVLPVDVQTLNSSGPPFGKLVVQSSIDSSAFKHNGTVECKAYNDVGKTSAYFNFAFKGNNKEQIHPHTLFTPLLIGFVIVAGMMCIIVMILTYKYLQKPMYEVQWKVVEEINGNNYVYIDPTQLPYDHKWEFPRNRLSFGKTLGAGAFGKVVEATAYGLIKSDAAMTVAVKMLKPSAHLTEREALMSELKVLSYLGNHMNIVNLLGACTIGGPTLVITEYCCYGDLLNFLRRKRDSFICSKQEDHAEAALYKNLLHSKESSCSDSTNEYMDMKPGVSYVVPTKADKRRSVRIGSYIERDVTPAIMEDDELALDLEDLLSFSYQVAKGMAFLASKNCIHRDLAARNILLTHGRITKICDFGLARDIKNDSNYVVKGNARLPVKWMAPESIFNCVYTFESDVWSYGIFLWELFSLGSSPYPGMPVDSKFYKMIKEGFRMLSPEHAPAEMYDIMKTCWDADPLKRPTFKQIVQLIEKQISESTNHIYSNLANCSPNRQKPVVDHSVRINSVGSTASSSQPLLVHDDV
Chain of Platelet-derived growth factor receptor beta (P09619 whole entry): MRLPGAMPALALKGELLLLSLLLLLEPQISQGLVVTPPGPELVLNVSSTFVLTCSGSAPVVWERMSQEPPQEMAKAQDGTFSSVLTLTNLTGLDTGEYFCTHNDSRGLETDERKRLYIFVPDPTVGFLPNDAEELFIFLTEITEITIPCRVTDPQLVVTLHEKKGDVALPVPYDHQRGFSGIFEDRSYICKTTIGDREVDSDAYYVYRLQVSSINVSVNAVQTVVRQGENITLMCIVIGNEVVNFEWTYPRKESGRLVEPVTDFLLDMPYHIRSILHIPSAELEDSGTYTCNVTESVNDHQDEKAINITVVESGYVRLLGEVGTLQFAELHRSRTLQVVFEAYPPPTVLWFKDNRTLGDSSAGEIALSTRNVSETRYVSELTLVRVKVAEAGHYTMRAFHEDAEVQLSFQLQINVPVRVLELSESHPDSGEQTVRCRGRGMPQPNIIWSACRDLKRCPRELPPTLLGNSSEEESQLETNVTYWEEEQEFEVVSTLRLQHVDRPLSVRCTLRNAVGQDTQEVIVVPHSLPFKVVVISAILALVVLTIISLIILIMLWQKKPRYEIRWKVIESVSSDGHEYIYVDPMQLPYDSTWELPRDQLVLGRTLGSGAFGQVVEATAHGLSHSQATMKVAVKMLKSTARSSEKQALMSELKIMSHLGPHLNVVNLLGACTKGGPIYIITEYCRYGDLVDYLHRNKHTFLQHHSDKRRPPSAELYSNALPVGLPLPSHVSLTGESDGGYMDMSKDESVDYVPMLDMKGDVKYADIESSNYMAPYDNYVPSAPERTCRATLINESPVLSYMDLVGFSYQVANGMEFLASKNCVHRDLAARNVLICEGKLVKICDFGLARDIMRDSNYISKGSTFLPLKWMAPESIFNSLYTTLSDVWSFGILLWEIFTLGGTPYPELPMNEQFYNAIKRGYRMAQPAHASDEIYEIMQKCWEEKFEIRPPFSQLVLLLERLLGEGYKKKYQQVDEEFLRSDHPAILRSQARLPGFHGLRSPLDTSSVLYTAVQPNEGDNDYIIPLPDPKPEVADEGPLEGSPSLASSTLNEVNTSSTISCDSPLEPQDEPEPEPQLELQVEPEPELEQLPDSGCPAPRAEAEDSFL
Chain of High affinity nerve growth factor receptor (Homo sapiens, UniProt P04629, G595R) (P04629 33-796 G595R limits assumed): as the sequence (P04629 33-796 limits assumed) above, with G563R counted along it

On to `Cc1nc(NC(=O)CN2CCN(C)CC2)sc1-c1ccc2c(/C=C/c3ccccn3)n[nH]c2c1`, for which the Vd in series [1] is 9.68 L/kg. In addition, the t1/2 in series [2] came to 11.8 h. The compound further returned a maximum concentration (Cmax) in [3] of 0.131 µg/mL. The same compound gave an IC50 in series [4] of 0.0957 µM. Also, the values for the GI50 (in series [5]; in series [6]; in the series on BaF3 [12]) were 0.923 µM, 0.007 µM and 0.003 µM, respectively. The Activity entry was “Dose-dependent effect” in the series with BaF3 [7], “Dose-dependent effect” with KM12-Luc and “Non-Toxic” in series [14]. Also, the inhibition in vivo at 40 mg/kg in the series with BaF3 [8] amounted to 64.9%. The EC50 in [9] was 0.067 µM; in [10], 0.12 µM; in series [11], 0.013 µM; in series [13] it was less than 0.03 µM.
